Data published in ChEMBL document CHEMBL1134766, “Synthesis of 2beta-acyl-3beta-(substituted naphthyl)-8-azabicyclo[3.2.1]octanes and their binding affinities at dopamine and serotonin transport sites” (J Med Chem, 2001).

Columns and labels:
[1] = target: Sodium-dependent serotonin transporter (Rattus norvegicus, UniProt P31652); test: Affinity for the displacement of [3H]paroxetine binding to serotonin transporter (SERT) in rat frontal cortex membranes; type: cell membranes, Membrane
Method in brief: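 Displacement of 0.4 nM [3H]paroxetine in frontal cortex membranes (50 mg original wet weight) dissected from frozen Sprague-Dawley rat brains, using 7-10 analogue concentrations. Nonspecific binding was defined with 10 µM fluoxetine. Ki was obtained by nonlinear curve fitting and the Cheng-Prusoff equation. Values are mean ± SEM of ≥3 experiments, each in triplicate.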

[2] = target: Sodium-dependent dopamine transporter (Rattus norvegicus, UniProt P23977); test: Inhibitory activity in displacing [125I]- RTI-55 binding to dopamine transporter in rat striatal membranes; type: cell membranes, Striatum, Membrane
Method in brief: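 Nonspecific binding was defined with 1 µM WF-23. Curves were fitted by nonlinear regression, and IC50 is reported because binding at this transporter is multiphasic. Values are mean ± SEM of ≥3 experiments, each run in triplicate.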

[3] = target: Monoamine transporters; serotonin & dopamine (Rattus norvegicus) (UniProt P31652+P23977); test: SERT/DAT (serotonin transporter/dopamine transporter) binding potency ratio; type: protein assay
[4] = target: Norepinephrine transporter (Rattus norvegicus, UniProt Q9WTR4); test: Affinity for the displacement of [3H]paroxetine binding to norepinephrine transporter (NET) in rat frontal cortex membranes; type: cell membranes, Membrane
Norepinephrine transporter, sequence (Q9WTR4 whole entry): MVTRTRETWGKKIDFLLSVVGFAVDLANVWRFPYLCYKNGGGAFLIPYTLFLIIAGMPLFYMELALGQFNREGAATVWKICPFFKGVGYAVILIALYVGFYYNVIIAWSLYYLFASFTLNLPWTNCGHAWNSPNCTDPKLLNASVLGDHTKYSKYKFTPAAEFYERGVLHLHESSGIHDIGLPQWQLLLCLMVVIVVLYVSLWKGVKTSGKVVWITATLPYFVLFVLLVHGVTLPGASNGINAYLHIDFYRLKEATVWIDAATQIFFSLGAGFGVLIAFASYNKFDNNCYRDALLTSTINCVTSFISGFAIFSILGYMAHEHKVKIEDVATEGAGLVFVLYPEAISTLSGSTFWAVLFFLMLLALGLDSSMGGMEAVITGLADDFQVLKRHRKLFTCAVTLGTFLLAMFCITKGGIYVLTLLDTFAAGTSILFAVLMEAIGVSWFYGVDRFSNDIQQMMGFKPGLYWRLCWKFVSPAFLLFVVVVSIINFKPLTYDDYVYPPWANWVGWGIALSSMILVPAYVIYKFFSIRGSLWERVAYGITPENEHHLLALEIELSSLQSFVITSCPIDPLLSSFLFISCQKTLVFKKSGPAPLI

Monoamine transporters; serotonin & dopamine (Rattus norvegicus), sequence (P23977 whole entry, looked up): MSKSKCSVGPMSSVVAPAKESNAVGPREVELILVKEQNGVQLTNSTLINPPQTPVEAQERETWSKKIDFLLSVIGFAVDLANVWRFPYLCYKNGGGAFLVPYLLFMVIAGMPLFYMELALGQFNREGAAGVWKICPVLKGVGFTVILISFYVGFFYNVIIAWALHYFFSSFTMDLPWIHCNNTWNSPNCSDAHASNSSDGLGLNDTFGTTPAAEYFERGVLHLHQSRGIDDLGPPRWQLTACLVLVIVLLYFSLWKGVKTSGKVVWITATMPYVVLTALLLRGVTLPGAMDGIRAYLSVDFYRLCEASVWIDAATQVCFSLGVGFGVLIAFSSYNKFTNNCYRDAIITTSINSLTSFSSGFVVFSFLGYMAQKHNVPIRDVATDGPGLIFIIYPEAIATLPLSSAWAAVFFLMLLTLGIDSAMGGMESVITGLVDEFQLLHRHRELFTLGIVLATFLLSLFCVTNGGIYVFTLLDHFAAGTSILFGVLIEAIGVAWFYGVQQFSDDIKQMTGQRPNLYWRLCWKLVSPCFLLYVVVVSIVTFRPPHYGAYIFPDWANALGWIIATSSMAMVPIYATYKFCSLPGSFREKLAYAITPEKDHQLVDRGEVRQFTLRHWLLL
Monoamine transporters; serotonin & dopamine (Rattus norvegicus), sequence (P31652 whole entry, looked up): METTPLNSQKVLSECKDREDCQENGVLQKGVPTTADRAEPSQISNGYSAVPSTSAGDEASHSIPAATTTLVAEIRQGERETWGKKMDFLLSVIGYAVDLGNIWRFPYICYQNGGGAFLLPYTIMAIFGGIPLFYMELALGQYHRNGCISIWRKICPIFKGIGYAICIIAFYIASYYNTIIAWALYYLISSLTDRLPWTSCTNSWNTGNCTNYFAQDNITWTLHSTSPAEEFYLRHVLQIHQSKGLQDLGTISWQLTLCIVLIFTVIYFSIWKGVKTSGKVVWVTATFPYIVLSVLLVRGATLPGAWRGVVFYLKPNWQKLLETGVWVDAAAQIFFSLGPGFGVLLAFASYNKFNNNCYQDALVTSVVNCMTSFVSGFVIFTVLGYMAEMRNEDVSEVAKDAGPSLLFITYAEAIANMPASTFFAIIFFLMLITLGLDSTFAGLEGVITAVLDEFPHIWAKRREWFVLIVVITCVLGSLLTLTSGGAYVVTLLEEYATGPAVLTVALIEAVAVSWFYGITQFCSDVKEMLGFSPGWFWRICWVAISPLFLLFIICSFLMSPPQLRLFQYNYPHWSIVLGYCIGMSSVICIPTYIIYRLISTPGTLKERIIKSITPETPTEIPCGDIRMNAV
Sodium-dependent dopamine transporter, sequence (P23977 whole entry): as the sequence (P23977 whole entry, looked up) above
Sodium-dependent serotonin transporter, sequence (P31652 whole entry): as the sequence (P31652 whole entry, looked up) above

| SMILES | Ki [1] | IC50 [2] | Potency ratio [3] | Ki [4] |
| --- | --- | --- | --- | --- |
| CCC(=O)C1C(c2ccc3cc(OC)ccc3c2)CC2CCC1N2C (configuration not stated) | 2.24 nM | 0.13 nM | 0.05 |  |
| CCC(=O)C1C(c2ccc3ccccc3c2)CC2CCC1N2C (stereo in doubt) [listing 1 of 2 here] |  |  | 0.15 |  |
| CCC(=O)C1C(c2ccc(CC)c3ccccc23)CC2CCC1N2C (configuration not stated) | 175 nM | 75.1 nM | 0.7 | 4770 nM |
| CC(C)C(=O)C1C(c2ccc3ccccc3c2)CC2CCC1N2C (configuration not stated) | 2.08 nM | 0.25 nM | 0.12 | 37.6 nM |
| CCC(=O)C1C(c2ccc3ccccc3c2)CC2CCC1N2C (stereo in doubt; 8) |  |  | 0.3 |  |
| CC(=O)C1C(c2cccc3ccccc23)CC2CCC1N2C (stereo in doubt; form 1) [listing 1 of 2 here] |  |  | 0.45 |  |
| CCC(=O)C1C2CCC(CC1c1ccc3ccccc3c1)N2 (configuration not stated) | 0.23 nM | 0.03 nM | 0.13 | 2.05 nM |
| CCC(=O)C1C(c2ccc3cc(CC)ccc3c2)CC2CCC1N2C (configuration not stated) | 0.38 nM | 0.15 nM | 0.4 | 27.7 nM |
| CC(=O)C1C(c2cccc3ccccc23)CC2CCC1N2C (stereo in doubt; form 1) [listing 2 of 2 here] | 217 nM | 97 nM |  |  |
| C=C(C)c1c(OC)ccc2cc(C3CC4CCC(C3C(=O)CC)N4C)ccc12 (configuration not stated) | 88 nM | 45 nM | 0.5 | 2330 nM |
| CCC(=O)C1C(c2ccc3c([N+](=O)[O-])c(OC)ccc3c2)CC2CCC1N2C (configuration not stated) | 15 nM | 148 nM | 10 |  |
| CC(=O)C1C(c2cccc3ccccc23)CC2CCC1N2C (stereo in doubt; form 2) [listing 1 of 2 here] |  |  |  | 165 nM |
| CCC(=O)C1C(c2ccc3c(I)c(OC)ccc3c2)CC2CCC1N2C (configuration not stated) | 2.27 nM | 1.31 nM | 0.6 | 781 nM |
| CCC(=O)C1C(c2ccc3ccc(I)cc3c2)CC2CCC1N2C (configuration not stated) | 0.47 nM | 0.45 nM | 0.5 |  |
| CC(=O)C1C(c2ccc3ccccc3c2)CC2CCC1N2C (configuration not stated) |  | 1.27 nM | 1.2 | 4.9 nM |
| CCC(=O)C1C(c2ccc(C)cc2)CC2CCC1N2C (configuration not stated) |  |  | 0.06 | 65 nM |
| CC(=O)C1C(c2cccc3ccccc23)CC2CCC1N2C (stereo in doubt; form 2) [listing 2 of 2 here] |  |  | 0.4 |  |
| CCC(=O)C1C(c2cccc3ccccc23)CC2CCC1N2C (configuration not stated) |  |  | 0.3 | 49 nM |
| CCC(=O)C1C(c2ccc3ccccc3c2)CC2CCC1N2C (stereo in doubt) [listing 2 of 2 here] | 16.4 nM | 2.51 nM |  | 68 nM |
| CCC(=O)C1C(c2ccc(C(C)C)c3ccccc23)CC2CCC1N2C (configuration not stated) | 136 nM | 225 nM | 2 | > 10000 nM |
| CCC(=O)C1C(c2ccc3cc(C(C)C)ccc3c2)CC2CCC1N2C (configuration not stated) | 1.97 nM | 0.39 nM | 0.2 |  |
| CCC(=O)C1C(c2ccc3c(CC)c(OC)ccc3c2)CC2CCC1N2C (configuration not stated) | 7.55 nM | 30.8 nM | 4.1 | 3360 nM |
| CCC(=O)C1C(c2ccc3c(C(C)=O)c(OC)ccc3c2)CC2CCC1N2C (configuration not stated) | 15.8 nM | 12.6 nM | 0.8 | 498 nM |
| CCC(=O)C1C(c2ccc3cc(I)ccc3c2)CC2CCC1N2C (configuration not stated) | 0.37 nM | 0.35 nM | 1 |  |
| CCC(=O)C1C(c2ccc(C)c3ccccc23)CC2CCC1N2C (configuration not stated) | 8.99 nM | 25.1 nM | 3 | 163 nM |
